A selection: hits, their analogues and other compounds. The true share with any hit is near 1.8%.
M4 antag: human M4 muscarinic receptor antagonists, primary screen, CHO cells, Fluo-8 calcium fluorescence | inhibition, % at 3 µM | 360,000 compounds, 0.73% hits | CHO-hM4 cells, ACh EC80 | Muscarinic acetylcholine receptor M4 (Homo sapiens), P08173;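 active means inhibition above its plate's cutoff, the mean inhibition of sample wells plus 3 SD, cut at about 27% in these data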
M4 PAM: human M4 muscarinic receptor positive allosteric modulators, primary screen, CHO-K1 cells, Fluo-8 calcium fluorescence | CHO-K1 hM4/Gqi5, ACh EC20; 0% = ACh EC20, 100% = maximal ACh | activation, % at 3 µM | 360,000 compounds, 0.4% hits | Muscarinic acetylcholine receptor M4 (Homo sapiens), P08173;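 active means activation above its plate's cutoff, the mean activation of sample wells plus 3 SD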
M5 antag: human M5 muscarinic receptor antagonists, primary screen, CHO cells, Fluo-8 calcium fluorescence; Muscarinic acetylcholine receptor M5 (Homo sapiens), P08912; CHO-hM5 cells, ACh EC80; inhibition, % at 3 µM; 360,000 compounds, 0.59% hits; AID 624040, 2012;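 active means inhibition above a per-plate cutoff, the mean of that plate's test compounds plus 3 SD, cut at about 27% in these data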
Target sequence (P08912 whole entry, looked up): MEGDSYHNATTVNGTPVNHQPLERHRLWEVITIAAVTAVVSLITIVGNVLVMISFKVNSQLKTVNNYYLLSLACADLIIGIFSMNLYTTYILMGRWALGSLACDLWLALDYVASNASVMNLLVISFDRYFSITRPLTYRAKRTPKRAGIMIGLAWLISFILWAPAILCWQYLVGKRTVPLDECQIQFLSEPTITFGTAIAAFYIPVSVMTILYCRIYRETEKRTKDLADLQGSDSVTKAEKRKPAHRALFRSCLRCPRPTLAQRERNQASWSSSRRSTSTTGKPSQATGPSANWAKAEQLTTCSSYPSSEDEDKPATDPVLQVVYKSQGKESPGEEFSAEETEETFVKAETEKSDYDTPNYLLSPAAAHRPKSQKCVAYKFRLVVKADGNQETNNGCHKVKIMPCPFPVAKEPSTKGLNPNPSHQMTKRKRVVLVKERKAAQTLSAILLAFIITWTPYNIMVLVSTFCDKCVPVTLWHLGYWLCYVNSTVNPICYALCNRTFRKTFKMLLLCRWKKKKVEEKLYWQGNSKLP
CHRM5 PAM: human M5 muscarinic receptor positive allosteric modulators, primary screen, CHO-K1 cells, Fluo-8 calcium fluorescence. Muscarinic acetylcholine receptor M5 (Homo sapiens), P08912. CHO-K1 hM5, ACh EC20 PAM; 0% = ACh EC20, 100% = ACh EC100. activation, % at 3 µM. 360,000 compounds, 0.3% hits. AID 624038, 2012;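 active means activation above the run cutoff, the mean activation of all test compounds plus 3 SD, cut at about 18% in these data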
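Assay system: CHO-K1 hM5 cells. Also added: acetylcholine at EC20 concentration, added after compound. Dosing: 3 µM, single dose. Times: compound preincubation 140 s before EC20 acetylcholine addition. Signal: Fluo-8 calcium fluorescence. Measure: % activation relative to EC20 and EC100 ACh responses. Repeats: singlicate, one well per test compound.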
M5 ag: human M5 muscarinic receptor agonists, primary screen, CHO-K1 cells, Fluo-8 calcium fluorescence; CHO-K1 hM5 cells; 0% DMSO wells, 100% maximal acetylcholine response; AID 624037, 2012; Muscarinic acetylcholine receptor M5 (Homo sapiens), P08912; 360,000 compounds, 0.19% hits; activation, % at 3 µM;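 active means activation above the run's mean over test compounds plus 3 SD, cut at about 23% in these data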;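 further: signal is peak over basal fluorescence ratio across the kinetic read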
CHRM4 agonist: human M4 muscarinic receptor agonists, primary screen, CHO-K1 cells, Fluo-8 calcium fluorescence | 360,000 compounds, 0.14% hits | activation, % at 3 µM | CHO-K1 hM4/Gqi5; vehicle 0%, full acetylcholine response 100% | Muscarinic acetylcholine receptor M4 (Homo sapiens), P08173;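 active means activation above the run mean over all test wells plus 3 SD, cut at about 32% in these data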;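 further: peak over basal fluorescence ratio per well then scaled between controls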
Hits are given with their value; . = inactive.

SMILES	M4 antag	M4 PAM	M5 antag	CHRM5 PAM	M5 ag	CHRM4 agonist
Oc1ccc(Cl)cc1Cc1cc(Cl)ccc1O	27.3	.	.	.	.	.
CCN(CC)S(=O)(=O)c1ccc(S(=O)(=O)N2CCN(C(=O)c3ccco3)CC2)cc1	29	.	.	.	.	.
O=C(CCN1C(=O)S/C(=C\c2ccc(F)cc2)C1=O)Nc1ccc(C(=O)O)c(O)c1	.	17.3	.	.	.	.
COCCn1c(SCC(=O)NCc2ccccc2)nnc1-c1ccco1	.	18.4	.	.	.	.
Cc1ccc(CN2CCNC(=O)C2CC(=O)N2CCN(c3ncccn3)CC2)o1 (stereo not given)	.	.	.	.	.	.
O=C(NCCCCCCCN1CCCCCCC1)C(C1CCCCC1)C1CCCCC1	75	.	.	.	.	.
CCOC(=O)C1(CCCc2ccccc2)CCN(C(=O)C2=C(C)OCCO2)CC1	.	.	.	.	.	.
Cc1ccc(-n2nc3c(n2)/C(=N/O)CC/C3=N\O)cc1	.	.	.	34	.	.
O=C(CS(=O)(=O)c1ccc(Cl)cc1)Nc1nccs1	.	.	.	.	.	.
O=C(CNS(=O)(=O)c1ccc(F)cc1)N1CCN(c2ccccc2)CC1	27	.	.	.	.	.
O=C(Cn1ncc2c([nH]c3ccccc32)c1=O)NCCc1ccccc1	.	19	.	.	.	.
COc1ccc(-c2nnc(OC)c3ccccc23)cc1	35	.	.	.	.	.
COc1ccccc1CCn1cnc(-c2ccc(Br)cc2)c1C(C)C	.	.	.	.	.	.
CCCN1C=CC(=CC=C(C#N)C#N)C=C1	.	.	.	.	31	.
COc1ccc(CNC(=O)c2cccc3c(-c4cccnc4)coc23)cc1OC	.	.	35	.	.	.
Cc1ccccc1C(=O)NNC(=S)NC(=O)c1ccccc1	.	.	.	.	.	41
CCOc1cc2[nH]c(=S)n(CCCCC(=O)NCc3ccco3)c(=O)c2cc1OCC	.	32.0	.	.	.	.
CC1CCCN1CC#CC(O)(c1ccccc1)c1ccccc1 (stereo not given)	97	.	99	.	.	.
Cc1ccc(C2/C(=C(\O)c3c(C)nc4c(C)cccn34)C(=O)C(=O)N2CCN(C)C)o1 (stereo not given)	.	.	.	.	.	.
CCc1ccc2[nH]c(=O)c(C(c3nnnn3Cc3ccc(OC)cc3)N3CCOCC3)cc2c1 (stereo not given)	.	38.9	.	.	.	.
CCCCN1C(=O)C(CC(=O)NCc2cccc3ccccc23)CC(C(=O)N2CCOCC2)=C1C (stereo not given)	.	.	.	.	.	.
CCCCn1nnnc1C(c1cc2ccccc2o1)N1CCN(c2c(C)cccc2C)CC1 (stereo not given)	.	.	.	.	.	.
CC(Cc1cccs1)NC(=O)Nc1ccc([N+](=O)[O-])cc1 (stereo not given)	.	.	30	.	.	.
CN1[C@@H](COCc2ccccc2)C=CS1(=O)=O	.	.	.	.	.	.
CSc1nc(N)c2cn[nH]c2n1	.	.	.	.	.	.
SMILES	M4 antag	M4 PAM	M5 antag	CHRM5 PAM	M5 ag	CHRM4 agonist
Cc1ccc(N(Cc2cc(=O)[nH]c3ccccc23)C(=O)C(C)C)c(C)c1	46	.	.	.	.	.
Cc1cccc(C(=O)N[C@H](C(=O)NCCc2ccc(Cl)cc2)C(C)C)c1	.	.	.	.	.	.
O=C(NCC1CCN(Cc2cccc(Cl)c2)CC1)C1CCCN(c2ncnc3c2nc2n3CCCCC2)C1 (stereo not given)	36.0	.	.	.	.	.
Cc1ccnc(OC(C(=O)O)C(OCc2ccccc2)(c2ccccc2)c2ccc(C(F)(F)F)cc2)n1 (stereo not given)	.	.	.	.	.	.
Cc1ccc(OCCC(=O)OCC(=O)c2c(N)n(CC(C)C)c(=O)n(C)c2=O)cc1	.	.	.	.	.	.
NC(=O)c1ccc[n+](CCC[n+]2cccc(C(N)=O)c2)c1	.	.	.	.	.	.
COc1ccccc1NC(=O)Nc1nc(C(N)Cc2ccc(Cl)cc2)cs1 (stereo not given)	34	.	.	.	.	51
O=C1NC[C@H](Cc2ccccc2)N(CC2CCN(CCCCc3ccccc3)CC2)C1=O	.	.	.	.	.	.
CCOC(=O)N1CCN(CCC(=O)Nc2ccc(Br)c(C)c2)CC1	.	.	.	.	.	.
CSc1ccccc1NC(=O)CN(C)C(C)C(=O)NCc1ccc2c(c1)OCO2 (stereo not given)	.	.	.	.	.	.
COc1ccnc(-n2cccc2/C=N/O)c1C#N	.	.	.	.	.	.
COC(=O)C[C@@H]1CC[C@@H](NS(=O)(=O)c2ccc(F)cc2)[C@@H](CO)O1	.	.	.	.	.	.
COc1ccc([C@H]2CC(=O)C=C(c3ccc(C(F)(F)F)c(C(F)(F)F)c3)C2)cc1OC	.	.	.	20	.	.
CC(C)n1c(C(F)(F)F)nc2cc(C(=O)N3CCCCC3)ccc21	30	.	.	.	.	.
CCOC(=O)Cn1nc(C)n(-c2cccc(Cl)c2)c1=O	.	.	.	18.9	.	.
CC(OC(=O)c1cccc(S(=O)(=O)N2CCCCC2)c1)C(=O)NC1CCCCC1C (stereo not given)	.	.	.	.	.	.
O=C(c1cc(-c2ccc(Cl)cc2)n[nH]1)N1CCN(C(=O)c2ccco2)CC1	.	.	.	.	.	.
O=C1CSC(=S)N1c1ccc(F)c(Cl)c1	.	.	33	.	.	.
O=C(CC(NC(=O)OCc1ccccc1)C(=O)OCc1ccccc1)OCc1ccccc1 (stereo not given)	28	.	.	.	.	.
CCCCCCn1c(=O)n2n(c1=O)C[C@]1(OC(=O)NCc3ccco3)CN(S(=O)(=O)c3ccc(C)cc3)C[C@]1(O)C2	.	.	.	.	.	.
Cc1cc(C)n2c(NC3CCCCC3)c(-c3cccnc3)nc2n1	.	.	.	.	.	.
Cn1c(-c2ccc3c(c2)OCO3)cnc1NCc1ccc(Cl)cc1	.	.	.	.	.	.
COc1ccc(C2C(C(=O)N3CCN(c4ccccc4)CC3)c3ccccc3C(=O)N2C)cc1 (stereo not given)	.	.	.	.	.	.
O=Cc1ccc(-n2cncn2)cc1	.	.	.	.	.	.

Bioassay records deposited in PubChem by The Scripps Research Institute Molecular Screening Center.
